Screens as filed in PubChem BioAssay.
IMP-1 inh – IMP-1 metallo-beta-lactamase inhibitors, primary screen, biochemical, epi-absorbance readout, Pseudomonas aeruginosa enzyme; metallo-beta-lactamase IMP-1 (Pseudomonas aeruginosa); purified IMP-1, nitrocefin hydrolysis, epi-absorbance fluorescence; inhibition, % at 5.6 µM; hit rate 0.45% among 290,000;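 active means inhibition above the mean plus 3 SD of all compounds in the same screening run, cut at about 4.5% in these data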
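Assay system: purified recombinant IMP-1 beta-lactamase. Input: IMP-1 0.2 nM before substrate addition. Buffer or medium: Zinc- and detergent-supplemented HEPES buffer, pH 7.1. Schedule: 25 °C, 15 min preincubation, 25 min reaction. Signal: Epi-absorbance fluorescence, 480 nm excitation, 530 nm emission. Evaluation: percent inhibition from optical density relative to buffer-blank wells.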
NALP1 yeast inh – NALP1 inflammasome inhibitors in reconstituted yeast, colorimetric, S. cerevisiae, triplicate retest | AID 2071, 2009 | hit rate 0.61% among 280,000 | inhibition, % at 10 µM | S. cerevisiae NALP1/ASC/caspase-1 growth, X-gal OD620, 72 h; in the data active means inhibition mostly above about 24%, no sharp cut-off; inactive means mostly below about 32%
SUMO Mot1 rescue – yeast Mot1-301 growth rescue at high temperature, primary screen, SUMOylation pathway inhibitor project, S. cerevisiae, ATP luminescence, 38.5C; growth rescue, % at 18.8 µM; hit rate 1% among 320,000; S. cerevisiae Mot1-301 growth rescue; percent above DMSO median, 100 means doubled;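 active means every valid replicate shows activation above 250% relative to neutral control wells; inactive means the rest, any valid replicate at or below 250%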
VIM-2 inh – VIM-2 metallo-beta-lactamase inhibitors, primary screen, biochemical, epi-absorbance readout, Pseudomonas aeruginosa enzyme; purified VIM-2, nitrocefin hydrolysis, epi-absorbance fluorescence; hit rate 0.89% among 290,000; inhibition, % at 5.6 µM;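 active means inhibition above the mean of all tested compounds plus 3 SD, cutoff set per screening run, cut at about 7.5% in these data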;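 further: red hydrolysis product quenches plate fluorescence so inhibitors raise well fluorescence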
NALP3 yeast inh – NALP3 inflammasome inhibitors in reconstituted yeast, primary screen, luminescence, uHTS; Yeast reconstituted NLRP3/ASC/caspase-1, beta-gal luminescence, 24 h; inhibition, % at 10 µM; hit rate 0.39% among 330,000; AID 2825, 2010;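 active means inhibition of 50% or more; inactive means inhibition below 50%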
PolyA inhibitor – polyadenylation inhibitors in yeast reporter cells, primary screen, luminescence, S. cerevisiae | S. cerevisiae SKY197-pL101 polyadenylation reporter, beta-gal luminescence; efflux-impaired pdr1/pdr3 knockout yeast; score 100 = 6 SD above DMSO | activity score, % at 12 µM | hit rate 0.02% among 300,000;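 active means lowest replicate activity score at least 50, where 100 means six control SD above control mean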;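 further: yeast exposed to compound for 9 h at 30 °C; higher score means more reporter readthrough which indicates perturbed polyadenylation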
Hits are given with their value; n = inactive; x = no result shown; + = active, no number. Hits are enriched below; roughly 2.9% of the tested compounds scored in any of these assays.

SMILES	IMP-1 inh	NALP1 yeast inh	SUMO Mot1 rescue	VIM-2 inh	NALP3 yeast inh	PolyA inhibitor
O=C(CN1CCOCC1)NN=C(c1ccccc1)c1ccccc1	n	n	n	n	n	n
Cn1cc(S(=O)(=O)N2CCCC2)cc1C(=O)Nc1cccc(C(F)(F)F)c1	n	n	333	n	n	n
Cc1cc(C(=O)N/N=C\c2cc(C(C)(C)C)ccc2O)n[nH]1	n	n	n	n	n	n
Cc1ccc(Nc2c3c(nc4ncnn24)CC(C)CC3)cc1 (stereo not drawn)	n	n	n	n	n	n
Cc1cc(S(=O)(=O)N2CCCC(N(C)CCc3ccccn3)C2)c(C)cc1Cl (stereo not drawn)	n	n	x	n	n	n
CCOC(=O)c1cnc2ccc(OCC)cc2c1N1CCN(C)CC1	n	n	n	n	n	n
COc1cc(C(C2C(=O)CC(C)(C)CC2=O)C2C(=O)CC(C)(C)CC2=O)cc(OC)c1OC	n	n	n	n	n	n
Cc1ccc(NC(=S)N2CCN(Cc3ccccc3)CC2)cc1	n	n	n	n	n	n
CC(=O)Nc1ccc(OC(F)(F)C(F)F)c(NC(C)=O)c1	n	n	n	n	n	n
COc1ccc(C(=O)NCC(=O)OCC(=O)c2c(C)[nH]c3ccccc23)cc1OC	x	x	x	x	n	x
COc1ccc(NC(=O)CN(C)C(=O)Cc2ccc(-c3ccccc3)cc2)cc1	x	x	n	x	n	x
O=C(/C=C/c1cccc([N+](=O)[O-])c1)N(c1ccccn1)c1ccccn1	n	x	+	n	n	n
COC(=O)c1ccc(COc2c(F)c(F)cc(F)c2F)o1	n	n	n	n	n	n
CCOC(=O)c1cnc(-n2nc(C)cc2C)nc1NC	n	n	n	8.1	n	n
O=C(CCN1CCCC1)c1cccs1	n	n	n	n	n	n
O=C1CSC(=S)N1/N=C/c1cccc(C(F)(F)F)c1	8.9	n	n	n	n	n
Cc1ccc(S(=O)(=O)N(C)c2nc3ccccc3[nH]c2=S)cc1	8.7	x	n	n	n	n
Cc1cc(C)n2nc3ccccc3c2n1	n	24.8	n	n	n	n
COC(=O)c1cc(=O)n(Cc2ccc(F)cc2)c(=Nc2ccccc2)s1	n	x	x	n	n	n
COc1ccc(OC)c(/C=C2\N=C(c3ccccc3)OC2=O)c1	n	n	n	10.2	n	n
C[C@@H]1CN([C@@H](C)CO)C(=O)c2cc(NC(=O)Nc3ccccc3)ccc2O[C@H]1CN(C)C(=O)Nc1cccc2ccccc12	x	x	n	x	n	x
COC(=O)CSc1nc2nc(-c3cccs3)cc(C(F)(F)F)c2c(=O)[nH]1	n	n	n	11.9	n	n
Cc1nc(Nc2ccc(O)cc2)c2c3c(sc2n1)CCCC3	n	n	n	8.4	n	n
CCOc1ccc(C2=Nn3c(nnc3-c3ccccn3)SC2)cc1	n	n	n	7.7	n	n
CCN(CC)C(=O)CSc1nc2ccc(NC(=O)CSc3nnc(N)s3)cc2s1	n	n	n	n	n	n
SMILES	IMP-1 inh	NALP1 yeast inh	SUMO Mot1 rescue	VIM-2 inh	NALP3 yeast inh	PolyA inhibitor
O=C(NCc1ccco1)c1cc(-c2cccc(Cl)c2)on1	n	n	n	n	n	n
COc1ccc(N=C2SC(CC(=O)Nc3ccccc3)C(=O)N2CCc2ccccn2)cc1 (stereo not drawn)	n	n	356.4	n	n	n
Cc1c(C)c2ccc(O[C@@H]3O[C@H](CO)[C@H](O)[C@H](O)[C@H]3O)c(C)c2oc1=O	n	n	n	n	n	n
Oc1ccccc1-c1cc(-c2ccccc2)n[nH]1	x	x	338	x	n	x
O=C(CCCN1CCN(c2ccccn2)CC1)c1ccc(F)cc1	x	x	351.4	x	n	x
N#CC1=C(N)Oc2ccc3ccc(O)cc3c2C1c1ccsc1 (stereo not drawn)	16.9	x	x	n	x	n
Cc1ccc(S(=O)(=O)N(C)CC(=O)Nc2ccccc2N2CCCC2)cc1	x	x	n	x	n	x
CS(=O)(=O)N1CCC(Oc2ccccc2C(=O)N2CCC[C@H]2CO)CC1	n	n	n	n	n	n
N=c1c2c(ncn1Cc1ccco1)Oc1ccc3ccccc3c1C2c1ccccc1 (stereo not drawn)	n	57	n	n	n	n
Cc1ccc(CNC(=O)CCS(=O)(=O)c2ccc(Br)cc2)cc1	n	n	x	n	x	n
COc1cc(Br)cc(C=Nc2cccc(C(F)(F)F)c2)c1O	n	n	326.3	n	x	n
N=c1c2c(-c3ccccc3)c(-c3ccccc3)n(Cc3ccccc3)c2ncn1CCCn1ccnc1	n	30	n	n	n	n
CC(NCCC(c1ccccc1)c1ccccc1)c1ccccc1 (stereo not drawn)	n	54	n	n	n	n
Cc1nn(CC(=O)NCCCN2CCCC2)c(=O)c2nn(-c3ccccc3)c(C)c12	n	n	n	n	n	n
CCN(C(=O)c1cc2c(=O)n3cccc(C)c3nc2s1)C1CCCCC1	n	n	n	9.0	n	n
CCC(C)c1ccc(NC(=O)Nc2cnccn2)cc1 (stereo not drawn)	n	n	n	n	n	n
N#CC1(C#N)CC(C=O)=C(N)C1(C#N)CC(=O)c1ccc(F)cc1 (stereo not drawn)	7.5	n	n	n	n	n
CN(Cc1ccc2ccccc2c1)C(=O)c1ccc(C(F)(F)F)cc1	n	n	n	n	n	n
O=C(O)c1cccc(N2C(=O)c3cccc(Oc4ccc(Cl)cc4)c3C2=O)c1	19.6	n	n	n	n	n
Cc1nnc(SCC(=O)O)o1	n	26	n	n	n	n
O=C(Nc1ccc(Cl)cc1)c1cc(-c2cccs2)on1	15	n	n	n	n	n
Brc1ccc(C2=Nn3c(nnc3-c3ccncc3)SC2)cc1	n	x	x	9.2	x	x
